IC50 data for 9 compounds are collected here from ChEMBL document CHEMBL1158835, “Hirsutane sesquiterpenes from the fungus Lentinus connatus BCC 8996” (J Nat Prod, 2005).

In brackets after ≈: the same amount, converted by molar mass.

In one experiment the test system is Plasmodium falciparum. Description: Antimalarial activity against multidrug-resistant Plasmodium falciparum K1 after 42 hrs by [3H]hypoxanthine uptake. In kind it is functional, organism-based.
Details: not given
In a few lines: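 Microculture radioisotope method following Desjardins; growth of multidrug-resistant K1 parasites read as in vitro [3H]-hypoxanthine uptake. IC50 = concentration giving 50% reduction in parasite growth. Dihydroartemisinin run as standard.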
Regarding `COc1ccc2c(c1)C(=O)CC(C)(C)O2`, the IC50 – broadly, the concentration that gives 50% inhibition – was greater than 20 µg/mL.
Still for that read-out and setting: to `C[C@H]1[C@@H](O)O[C@@H]2O[C@@]3(C)CC[C@H]4[C@H](C)CC[C@@H]1[C@@]24OO3` [ARTENIMOL] belongs 0.0018 µg/mL (≈ 0.00633 µM); to `CC1=C(O)C(=O)[C@]2(O)C[C@H]3CC(C)(C)[C@H](O)[C@H]3[C@]12C` [CONNATUSIN A], greater than 20 µg/mL.
The same measure, in the same setting: in the case of `CC1(C)C[C@@H]2CC3=CC(=O)[C@@](O)(CO)[C@@]3(C)[C@@H]2[C@H]1O` [CONNATUSIN B] it was greater than 20 µg/mL; in that of `C=C1[C@@H](O)[C@H]2O[C@]23C[C@H]2CC(C)(C)[C@H](O)[C@H]2[C@]13C` [HYPNOPHILIN 1], 3.1 µg/mL (≈ 12.4 µM).
On the same count and under the same terms, to `C=C1C(=O)[C@H]2O[C@]23C[C@H]2CC(C)(C)[C@H](O)[C@H]2[C@]13C` [HYPNOPHILIN] belongs greater than 20 µg/mL.
Consider `CC(C)=C[C@@H](O)C1=CC(=O)[C@@H]2O[C@@H]2C1=O` [PANEPOXYDIONE], for which the concentration for half-maximal inhibition (IC50) was 2.1 µg/mL (≈ 10.1 µM).
Compound `CC(C)=C[C@H](O)C1=C[C@@H](O)[C@@H]2O[C@@H]2C1=O` [PANEPOXYDONE] had a half-maximal inhibitory concentration (IC50) of 3.4 µg/mL (≈ 16.2 µM).

The test system of another experiment is KB. Description: Cytotoxicity against human KB cells by SRB assay. In kind it is functional, cell-based.
Details: not given
The essentials:
(§1)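 Colorimetric (Skehan) cytotoxicity assay on KB human epidermoid carcinoma, BC human breast cancer, NCI-H187 human small cell lung cancer, and Vero African green monkey kidney […] cells. Ellipticine served as the reference substance. Activity is expressed as IC50.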
On the technique in general: The SRB assay estimates cell density from bound dye.
With `COc1ccc2c(c1)C(=O)CC(C)(C)O2`, the IC50 is greater than 20 µg/mL.
The same measure, in the same setting: to `CC1=C(O)C(=O)[C@]2(O)C[C@H]3CC(C)(C)[C@H](O)[C@H]3[C@]12C` [CONNATUSIN A] belongs greater than 20 µg/mL.
Still for that read-out and setting: in the case of `CC1(C)C[C@@H]2CC3=CC(=O)[C@@](O)(CO)[C@@]3(C)[C@@H]2[C@H]1O` [CONNATUSIN B] it was greater than 20 µg/mL.
Same read-out and setting: to `Cc1c2ccncc2c(C)c2c1[nH]c1ccccc12` [ELLIPTECINE] belongs 0.21 µg/mL (≈ 0.853 µM); to `C=C1[C@@H](O)[C@H]2O[C@]23C[C@H]2CC(C)(C)[C@H](O)[C@H]2[C@]13C` [HYPNOPHILIN 1], greater than 20 µg/mL.
Take `C=C1C(=O)[C@H]2O[C@]23C[C@H]2CC(C)(C)[C@H](O)[C@H]2[C@]13C` [HYPNOPHILIN]: the 50% inhibitory concentration (IC50) was greater than 20 µg/mL.
Still for that read-out and setting: to `CC(C)=C[C@@H](O)C1=CC(=O)[C@@H]2O[C@@H]2C1=O` [PANEPOXYDIONE] belongs 0.8 µg/mL (≈ 3.84 µM); to `CC(C)=C[C@H](O)C1=C[C@@H](O)[C@@H]2O[C@@H]2C1=O` [PANEPOXYDONE], 1.9 µg/mL (≈ 9.04 µM).

System in a further experiment: not listed separately
The experiment in a line: Cytotoxicity against human BC cells by SRB assay. In kind it is functional, cell-based.
Details: not given
The essentials:
as §1
In turn, `COc1ccc2c(c1)C(=O)CC(C)(C)O2` showed a concentration for half-maximal inhibition (IC50) greater than 20 µg/mL.
On the same count and under the same terms, in the case of `CC1=C(O)C(=O)[C@]2(O)C[C@H]3CC(C)(C)[C@H](O)[C@H]3[C@]12C` [CONNATUSIN A] it was greater than 20 µg/mL.
The same measure, in the same setting: to `CC1(C)C[C@@H]2CC3=CC(=O)[C@@](O)(CO)[C@@]3(C)[C@@H]2[C@H]1O` [CONNATUSIN B] belongs greater than 20 µg/mL.
The same measure, in the same setting: to `Cc1c2ccncc2c(C)c2c1[nH]c1ccccc12` [ELLIPTECINE] belongs 0.27 µg/mL (≈ 1.1 µM); to `C=C1[C@@H](O)[C@H]2O[C@]23C[C@H]2CC(C)(C)[C@H](O)[C@H]2[C@]13C` [HYPNOPHILIN 1], greater than 20 µg/mL.
In turn, `C=C1C(=O)[C@H]2O[C@]23C[C@H]2CC(C)(C)[C@H](O)[C@H]2[C@]13C` [HYPNOPHILIN] displayed a half-inhibitory concentration (IC50) greater than 20 µg/mL.
Same read-out and setting: in the case of `CC(C)=C[C@@H](O)C1=CC(=O)[C@@H]2O[C@@H]2C1=O` [PANEPOXYDIONE] it was 0.8 µg/mL (≈ 3.84 µM).
`CC(C)=C[C@H](O)C1=C[C@@H](O)[C@@H]2O[C@@H]2C1=O` [PANEPOXYDONE] had an IC50 of 2.9 µg/mL (≈ 13.8 µM).

The next experiment has as its system NCI-H187. Description: Cytotoxicity against human NCI-H187 cells by SRB assay. In kind it is functional, cell-based.
Details: not given
The essentials: as §1
The compound `COc1ccc2c(c1)C(=O)CC(C)(C)O2` registered an IC50 greater than 20 µg/mL.
`CC1=C(O)C(=O)[C@]2(O)C[C@H]3CC(C)(C)[C@H](O)[C@H]3[C@]12C` [CONNATUSIN A] yielded an IC50 greater than 20 µg/mL.
Same read-out and setting: to `CC1(C)C[C@@H]2CC3=CC(=O)[C@@](O)(CO)[C@@]3(C)[C@@H]2[C@H]1O` [CONNATUSIN B] belongs greater than 20 µg/mL.
Same read-out and setting: to `Cc1c2ccncc2c(C)c2c1[nH]c1ccccc12` [ELLIPTECINE] belongs 0.32 µg/mL (≈ 1.3 µM).
On the same count and under the same terms, to `C=C1[C@@H](O)[C@H]2O[C@]23C[C@H]2CC(C)(C)[C@H](O)[C@H]2[C@]13C` [HYPNOPHILIN 1] belongs 0.67 µg/mL (≈ 2.68 µM); to `C=C1C(=O)[C@H]2O[C@]23C[C@H]2CC(C)(C)[C@H](O)[C@H]2[C@]13C` [HYPNOPHILIN], greater than 20 µg/mL.
For the compound `CC(C)=C[C@@H](O)C1=CC(=O)[C@@H]2O[C@@H]2C1=O` [PANEPOXYDIONE], the 50% inhibitory concentration (IC50) turned out to be 0.22 µg/mL (≈ 1.06 µM).
Still for that read-out and setting: to `CC(C)=C[C@H](O)C1=C[C@@H](O)[C@@H]2O[C@@H]2C1=O` [PANEPOXYDONE] belongs 0.66 µg/mL (≈ 3.14 µM).

A further experiment concerns Vero. The experiment in a line: Cytotoxicity against african green monkey Vero cells by SRB assay. In kind it is cell-based. The settings on record: Chlorocebus sabaeus. In a few lines:
as §1
The compound `COc1ccc2c(c1)C(=O)CC(C)(C)O2` yielded an IC50 greater than 50 µg/mL.
Take `CC1=C(O)C(=O)[C@]2(O)C[C@H]3CC(C)(C)[C@H](O)[C@H]3[C@]12C` [CONNATUSIN A]: the half-maximal inhibitory concentration (IC50) was greater than 50 µg/mL.
For `CC1(C)C[C@@H]2CC3=CC(=O)[C@@](O)(CO)[C@@]3(C)[C@@H]2[C@H]1O` [CONNATUSIN B], the IC50 was greater than 50 µg/mL.
The same measure, in the same setting: to `C=C1[C@@H](O)[C@H]2O[C@]23C[C@H]2CC(C)(C)[C@H](O)[C@H]2[C@]13C` [HYPNOPHILIN 1] belongs 1.1 µg/mL (≈ 4.39 µM); to `C=C1C(=O)[C@H]2O[C@]23C[C@H]2CC(C)(C)[C@H](O)[C@H]2[C@]13C` [HYPNOPHILIN], greater than 50 µg/mL.
Still for that read-out and setting: to `CC(C)=C[C@@H](O)C1=CC(=O)[C@@H]2O[C@@H]2C1=O` [PANEPOXYDIONE] belongs 0.2 µg/mL (≈ 0.961 µM); to `CC(C)=C[C@H](O)C1=C[C@@H](O)[C@@H]2O[C@@H]2C1=O` [PANEPOXYDONE], 0.9 µg/mL (≈ 4.28 µM).
